Experimental data: ChEMBL document CHEMBL1146459, “Production of biologically active taxoids by a callus culture of Taxus cuspidata” (2004)

Columns and labels:
[1] = Reversal of multidrug resistance in human 2780AD cells assessed as [3H]vincristine accumulation at 0.1 ug/mL after 2 hrs relative to control; type: functional, A2780 ADR
How it was run: (§1)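 Multidrug-resistant human ovarian cancer 2780AD cells were exposed to taxoids at 0.1, 1 or 10 µg/mL. Radiolabelled vincristine accumulated in the cells was measured as dpm/well, using means of triplicate determinations. Results are expressed as % of vincristine accumulated relative to the control experiment. They were also scored on a seven-level index according to the range of relative accumulation.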

[2] = Reversal of multidrug resistance in human 2780AD cells assessed as [3H]vincristine accumulation at 10 ug/mL after 2 hrs relative to control; type: functional, A2780 ADR; how it was run: as §1
[3] = Reversal of multidrug resistance in human 2780AD cells assessed as [3H]vincristine accumulation at 0.1 ug/mL after 2 hrs relative to verapamil; type: functional, A2780 ADR
[4] = Reversal of multidrug resistance in human 2780AD cells assessed as [3H]vincristine accumulation at 10 ug/mL after 2 hrs relative to verapamil; type: functional, A2780 ADR
[5] = Growth inhibition of human BSY1 cells after 48 hrs by SRB assay; type: functional; details: BSY-1, 48 h
[6] = tested on: SF-268; assay: Growth inhibition of human SF268 cells after 48 hrs by SRB assay; type: functional; details: SF-268, 48 h
[7] = tested on: SF-295; assay: Growth inhibition of human SF295 cells after 48 hrs by SRB assay; type: functional; details: SF-295, 48 h
[8] = tested on: HCC 2998; assay: Growth inhibition of human HCC2998 cells after 48 hrs by SRB assay; type: functional; details: HCC 2998, 48 h
[9] = tested on: KM12; assay: Growth inhibition of human KM12 cells after 48 hrs by SRB assay; type: functional; details: KM12, 48 h
[10] = tested on: HT-29; assay: Growth inhibition of human HT-29 cells after 48 hrs by SRB assay; type: functional; details: HT-29, 48 h
[11] = tested on: DMS-273; assay: Growth inhibition of human DMS273 cells after 48 hrs by SRB assay; type: functional; details: DMS-273, 48 h
[12] = tested on: LOX IMVI; assay: Growth inhibition of human LOXIMVI cells after 48 hrs by SRB assay; type: functional
[13] = tested on: OVCAR-5; assay: Growth inhibition of human OVCAR5 cells after 48 hrs by SRB assay; type: functional; details: OVCAR-5, 48 h
[14] = tested on: OVCAR-8; assay: Growth inhibition of human OVCAR8 cells after 48 hrs by SRB assay; type: functional; details: OVCAR-8, 48 h
[15] = tested on: SK-OV-3; assay: Growth inhibition of human SKOV3 cells after 48 hrs by SRB assay; type: functional; details: SK-OV-3, 48 h
[16] = Growth inhibition of human RXF631L cells after 48 hrs by SRB assay; type: functional; details: RXF 631, 48 h
[17] = tested on: St-4; assay: Growth inhibition of human St-4 cells after 48 hrs by SRB assay; type: functional; details: St-4, 48 h
[18] = Growth inhibition of human MKN1 cells after 48 hrs by SRB assay; type: functional; details: MKN-1, 48 h
[19] = tested on: MKN-7; assay: Growth inhibition of human MKN7 cells after 48 hrs by SRB assay; type: functional; details: MKN-7, 48 h
[20] = tested on: MKN-45; assay: Growth inhibition of human MKN45 cells after 48 hrs by SRB assay; type: functional; details: MKN-45, 48 h
[21] = tested on: DU-145; assay: Growth inhibition of human DU145 cells after 48 hrs by SRB assay; type: functional; details: DU-145, 48 h
[22] = tested on: PC-3; assay: Growth inhibition of human PC3 cells after 48 hrs by SRB assay; type: functional; details: PC-3, 48 h
[23] = read-out: LC50 (the source's name)
[24] = read-out: pLC50 (the source's name) (converted)

C=C1[C@@H](OC(C)=O)CC[C@]2(C)[C@@H]1C[C@@H]1C[C@H](OC(C)=O)C(C)=C([C@@H](O)[C@@H]2OC(=O)/C=C/c2ccccc2)C1(C)C
Activity [1]: 162%
Activity [2]: 648%
Activity [3]: 139%
Activity [4]: 122%
GI50 ([5]; read-out: GI50): 6.9 µM
TGI ([5]; read-out: TGI): 82 µM
GI50 ([5]; read-out: pGI50 (converted)): 6.92 µM
TGI ([5]; read-out: pTGI (converted)): 87.1 µM
GI50 ([6]; read-out: GI50): 43 µM
CC50 [6, 23]: 100 µM
TGI ([6]; read-out: TGI): 100 µM
GI50 ([6]; read-out: pGI50 (converted)): 10.7 µM
CC50 [6, 24]: 100 µM
TGI ([6]; read-out: pTGI (converted)): 100 µM
GI50 ([7]; read-out: GI50): 10 µM
TGI ([7]; read-out: TGI): 100 µM
GI50 ([7]; read-out: pGI50 (converted)): 10.5 µM
TGI ([7]; read-out: pTGI (converted)): 100 µM
GI50 ([8]; read-out: GI50): 26 µM
CC50 [8, 23]: 100 µM
TGI ([8]; read-out: TGI): 100 µM
GI50 ([8]; read-out: pGI50 (converted)): 26.3 µM
CC50 [8, 24]: 100 µM
TGI ([8]; read-out: pTGI (converted)): 100 µM
GI50 ([9]; read-out: GI50): 6.4 µM
CC50 [9, 23]: > 100 µM
TGI ([9]; read-out: TGI): 100 µM
GI50 ([9]; read-out: pGI50 (converted)): 6.46 µM
CC50 ([9]; read-out: pLC50 (converted)): > 100 µM
TGI ([9]; read-out: pTGI (converted)): 100 µM
GI50 ([10]; read-out: GI50): 43 µM
CC50 [10, 23]: > 100 µM
TGI ([10]; read-out: TGI): 100 µM
GI50 ([10]; read-out: pGI50 (converted)): 41.7 µM
CC50 ([10]; read-out: pLC50 (converted)): > 100 µM
TGI ([10]; read-out: pTGI (converted)): 100 µM
GI50 ([11]; read-out: GI50): 4.2 µM
CC50 [11, 23]: 100 µM
TGI ([11]; read-out: TGI): 100 µM
GI50 ([11]; read-out: pGI50 (converted)): 4.17 µM
CC50 [11, 24]: 100 µM
TGI ([11]; read-out: pTGI (converted)): 100 µM
GI50 ([12]; read-out: GI50): 38 µM
CC50 [12, 23]: 100 µM
TGI ([12]; read-out: TGI): 100 µM
GI50 ([12]; read-out: pGI50 (converted)): 38 µM
CC50 [12, 24]: 100 µM
TGI ([12]; read-out: pTGI (converted)): 100 µM
GI50 ([13]; read-out: GI50): 32 µM
TGI ([13]; read-out: TGI): 100 µM
GI50 ([13]; read-out: pGI50 (converted)): 32.4 µM
TGI ([13]; read-out: pTGI (converted)): 100 µM
GI50 ([14]; read-out: GI50): > 100 µM
TGI ([14]; read-out: TGI): 100 µM
GI50 ([14]; read-out: pGI50 (converted)): > 100 µM
TGI ([14]; read-out: pTGI (converted)): 100 µM
GI50 ([15]; read-out: GI50): > 100 µM
CC50 [15, 23]: 100 µM
TGI ([15]; read-out: TGI): 100 µM
GI50 ([15]; read-out: pGI50 (converted)): > 100 µM
CC50 [15, 24]: 100 µM
TGI ([15]; read-out: pTGI (converted)): 100 µM
GI50 ([16]; read-out: GI50): > 100 µM
CC50 [16, 23]: 100 µM
TGI ([16]; read-out: TGI): 100 µM
GI50 ([16]; read-out: pGI50 (converted)): > 100 µM
CC50 [16, 24]: 100 µM
TGI ([16]; read-out: pTGI (converted)): 100 µM
GI50 ([17]; read-out: GI50): 24 µM
CC50 [17, 23]: 100 µM
TGI ([17]; read-out: TGI): 100 µM
GI50 ([17]; read-out: pGI50 (converted)): 24 µM
CC50 [17, 24]: 100 µM
TGI ([17]; read-out: pTGI (converted)): 100 µM
GI50 ([18]; read-out: GI50): 93 µM
TGI ([18]; read-out: TGI): 100 µM
GI50 ([18]; read-out: pGI50 (converted)): 93.3 µM
TGI ([18]; read-out: pTGI (converted)): 100 µM
GI50 ([19]; read-out: GI50): 5.1 µM
CC50 [19, 23]: 100 µM
TGI ([19]; read-out: TGI): 100 µM
GI50 ([19]; read-out: pGI50 (converted)): 5.13 µM
CC50 [19, 24]: 100 µM
TGI ([19]; read-out: pTGI (converted)): 100 µM
CC50 [20, 23]: 100 µM
TGI ([20]; read-out: TGI): 100 µM
GI50 ([20]; read-out: pGI50 (converted)): > 100 µM
CC50 [20, 24]: 100 µM
TGI ([20]; read-out: pTGI (converted)): 100 µM
GI50 ([21]; read-out: GI50): > 100 µM
CC50 [21, 23]: 100 µM
TGI ([21]; read-out: TGI): 100 µM
GI50 ([21]; read-out: pGI50 (converted)): > 100 µM
CC50 [21, 24]: 100 µM
TGI ([21]; read-out: pTGI (converted)): 100 µM
GI50 ([22]; read-out: GI50): 5.2 µM
TGI ([22]; read-out: TGI): 100 µM
GI50 ([22]; read-out: pGI50 (converted)): 5.25 µM
TGI ([22]; read-out: pTGI (converted)): 100 µM
